# According to ChEMBL document CHEMBL4689842, “EUbOPEN Chemogenomics Library wave 1” (2021):
# Key:
# Assay type in all cases: toxicity, cell-based
# [1] = system: Fibroblast; assay: Multiplex assay against human fibroblast
# Method in brief: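 Compound was added to live cells that had been stained at seeding with Hoechst33342, BioTracker Green Microtubule Cytoskeleton Dye, MitoTracker Red and Annexin V Alexa Fluor 680, and imaging followed on a CQ1 microscope at 37°C and 5% CO2. CellPathfinder machine-learning gating divided cells into Hoechst high-intensity objects or normal cells, normal cells into healthy, pyknosed or fragmented nuclei, and pyknosed cells into mitotic or apoptotic. Tubulin, mitochondrial-mass and membrane-permeability phenotypes are per cents of healthy-nucleus cells.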
# [2] = system: HEK-293T; assay: Incucyte cell viability with HEK293T; conditions: human, 10 µM, compound concentration 10 uM; note: filed as whole numbers so only -1 and 0 and 1 occur
# [3] = system: U2OS; assay: Incucyte cell viability with U2OS; conditions: human, 10 µM, compound concentration 10 uM; note: filed as whole numbers so only -1 and 0 and 1 occur
# [4] = 12 h, 1 µM, compound concentration 1 uM, replicate 1
# [5] = 12 h, 1 µM, compound concentration 1 uM, replicate 2
# [6] = 12 h, 10 µM, compound concentration 10 uM, replicate 1
# [7] = 12 h, 10 µM, compound concentration 10 uM, replicate 2
# [8] = 24 h, 1 µM, compound concentration 1 uM, replicate 1
# [9] = 24 h, 1 µM, compound concentration 1 uM, replicate 2
# [10] = 24 h, 10 µM, compound concentration 10 uM, replicate 1
# [11] = 24 h, 10 µM, compound concentration 10 uM, replicate 2
# [12] = 48 h, 1 µM, compound concentration 1 uM, replicate 1
# [13] = 48 h, 1 µM, compound concentration 1 uM, replicate 2
# [14] = 48 h, 10 µM, compound concentration 10 uM, replicate 1
# [15] = 48 h, 10 µM, compound concentration 10 uM, replicate 2
# [16] = 6 h, replicate number 1, timepoint 6 hours
# [17] = 12 h, replicate number 1, timepoint 12 hours
# [18] = 18 h, replicate number 1, timepoint 18 hours
# [19] = 24 h, replicate number 1, timepoint 24 hours
compound,measurement,setting,value
Cl.Cl.Nc1ncnc2c1c(-c1cccc(OCc3ccccc3)c1)cn2[C@H]1C[C@@H](CN2CCC2)C1,Population Apoptotic (%),[1]; [4],70%
same,Population Fragmented Nuclei (%),[1]; [4],31%
same,Population Healthy Nuclei (%),[1]; [4],48%
same,Population Hoechst High Intensity Objects (%),[1]; [4],22%
same,Population Membrane Permeable-Phenotype (%),[1]; [4],21%
same,Population Mitochondria Different-Phenotype (%),[1]; [4],9%
same,Population Mitotic Cells (%),[1]; [4],29%
same,Population Normal (%),[1]; [4],77%
same,Population Pyknosed Nuclei (%),[1]; [4],20%
same,Population Tubulin-Different-Phenotype (%),[1]; [4],53%
same,Total Cell Count,[1]; [4],109
same,Population Apoptotic (%),[1]; [5],29%
same,Population Fragmented Nuclei (%),[1]; [5],11%
same,Population Healthy Nuclei (%),[1]; [5],67%
same,Population Hoechst High Intensity Objects (%),[1]; [5],6%
same,Population Membrane Permeable-Phenotype (%),[1]; [5],3%
same,Population Mitochondria Different-Phenotype (%),[1]; [5],71%
same,Population Mitotic Cells (%),[1]; [5],70%
same,Population Normal (%),[1]; [5],93%
same,Population Tubulin-Different-Phenotype (%),[1]; [5],52%
same,Total Cell Count,[1]; [5],55
same,Population Apoptotic (%),[1]; [6],60%
same,Population Fragmented Nuclei (%),[1]; [6],24%
same,Population Healthy Nuclei (%),[1]; [6],39%
same,Population Hoechst High Intensity Objects (%),[1]; [6],38%
same,Population Membrane Permeable-Phenotype (%),[1]; [6],9%
same,Population Mitochondria Different-Phenotype (%),[1]; [6],50%
same,Population Mitotic Cells (%),[1]; [6],40%
same,Population Normal (%),[1]; [6],61%
same,Population Pyknosed Nuclei (%),[1]; [6],36%
same,Population Tubulin-Different-Phenotype (%),[1]; [6],77%
same,Total Cell Count,[1]; [6],222
same,Population Apoptotic (%),[1]; [7],85%
same,Population Fragmented Nuclei (%),[1]; [7],22%
same,Population Healthy Nuclei (%),[1]; [7],47%
same,Population Hoechst High Intensity Objects (%),[1]; [7],8%
same,Population Membrane Permeable-Phenotype (%),[1]; [7],77%
same,Population Mitochondria Different-Phenotype (%),[1]; [7],97%
same,Population Mitotic Cells (%),[1]; [7],14%
same,Population Normal (%),[1]; [7],91%
same,Population Pyknosed Nuclei (%),[1]; [7],29%
same,Population Tubulin-Different-Phenotype (%),[1]; [7],97%
same,Total Cell Count,[1]; [7],90
same,Population Apoptotic (%),[1]; [8],53%
same,Population Fragmented Nuclei (%),[1]; [8],29%
same,Population Healthy Nuclei (%),[1]; [8],57%
same,Population Hoechst High Intensity Objects (%),[1]; [8],26%
same,Population Membrane Permeable-Phenotype (%),[1]; [8],18%
same,Population Mitochondria Different-Phenotype (%),[1]; [8],3%
same,Population Mitotic Cells (%),[1]; [8],46%
same,Population Normal (%),[1]; [8],73%
same,Population Pyknosed Nuclei (%),[1]; [8],12%
same,Population Tubulin-Different-Phenotype (%),[1]; [8],53%
same,Total Cell Count,[1]; [8],141
same,Population Apoptotic (%),[1]; [9],28%
same,Population Fragmented Nuclei (%),[1]; [9],13%
same,Population Healthy Nuclei (%),[1]; [9],64%
same,Population Hoechst High Intensity Objects (%),[1]; [9],6%
same,Population Membrane Permeable-Phenotype (%),[1]; [9],4%
same,Population Mitochondria Different-Phenotype (%),[1]; [9],68%
same,Population Mitotic Cells (%),[1]; [9],71%
same,Population Normal (%),[1]; [9],93%
same,Population Pyknosed Nuclei (%),[1]; [9],21%
same,Population Tubulin-Different-Phenotype (%),[1]; [9],39%
same,Total Cell Count,[1]; [9],50
same,Population Apoptotic (%),[1]; [10],84%
same,Population Fragmented Nuclei (%),[1]; [10],18%
same,Population Healthy Nuclei (%),[1]; [10],40%
same,Population Hoechst High Intensity Objects (%),[1]; [10],48%
same,Population Membrane Permeable-Phenotype (%),[1]; [10],5%
same,Population Mitochondria Different-Phenotype (%),[1]; [10],59%
same,Population Mitotic Cells (%),[1]; [10],15%
same,Population Normal (%),[1]; [10],51%
same,Population Pyknosed Nuclei (%),[1]; [10],41%
same,Population Tubulin-Different-Phenotype (%),[1]; [10],67%
same,Total Cell Count,[1]; [10],178
same,Population Apoptotic (%),[1]; [11],92%
same,Population Fragmented Nuclei (%),[1]; [11],21%
same,Population Healthy Nuclei (%),[1]; [11],35%
same,Population Hoechst High Intensity Objects (%),[1]; [11],9%
same,Population Membrane Permeable-Phenotype (%),[1]; [11],93%
same,Population Mitochondria Different-Phenotype (%),[1]; [11],96%
same,Population Mitotic Cells (%),[1]; [11],7%
same,Population Normal (%),[1]; [11],90%
same,Population Pyknosed Nuclei (%),[1]; [11],42%
same,Population Tubulin-Different-Phenotype (%),[1]; [11],96%
same,Total Cell Count,[1]; [11],104
same,Population Apoptotic (%),[1]; [12],83%
same,Population Fragmented Nuclei (%),[1]; [12],36%
same,Population Healthy Nuclei (%),[1]; [12],56%
same,Population Hoechst High Intensity Objects (%),[1]; [12],28%
same,Population Membrane Permeable-Phenotype (%),[1]; [12],12%
same,Population Mitotic Cells (%),[1]; [12],16%
same,Population Normal (%),[1]; [12],71%
same,Population Pyknosed Nuclei (%),[1]; [12],6%
same,Population Tubulin-Different-Phenotype (%),[1]; [12],33%
same,Total Cell Count,[1]; [12],132
same,Population Apoptotic (%),[1]; [13],50%
same,Population Fragmented Nuclei (%),[1]; [13],32%
same,Population Healthy Nuclei (%),[1]; [13],65%
same,Population Hoechst High Intensity Objects (%),[1]; [13],22%
same,Population Membrane Permeable-Phenotype (%),[1]; [13],9%
same,Population Mitochondria Different-Phenotype (%),[1]; [13],5%
same,Population Mitotic Cells (%),[1]; [13],50%
same,Population Normal (%),[1]; [13],77%
same,Population Pyknosed Nuclei (%),[1]; [13],1%
same,Population Tubulin-Different-Phenotype (%),[1]; [13],54%
same,Total Cell Count,[1]; [13],145
same,Population Apoptotic (%),[1]; [14],94%
same,Population Fragmented Nuclei (%),[1]; [14],34%
same,Population Healthy Nuclei (%),[1]; [14],25%
same,Population Hoechst High Intensity Objects (%),[1]; [14],32%
same,Population Membrane Permeable-Phenotype (%),[1]; [14],0%
same,Population Mitochondria Different-Phenotype (%),[1]; [14],79%
same,Population Mitotic Cells (%),[1]; [14],5%
same,Population Normal (%),[1]; [14],67%
same,Population Pyknosed Nuclei (%),[1]; [14],40%
same,Population Tubulin-Different-Phenotype (%),[1]; [14],79%
same,Total Cell Count,[1]; [14],139
same,Population Apoptotic (%),[1]; [15],81%
same,Population Fragmented Nuclei (%),[1]; [15],14%
same,Population Healthy Nuclei (%),[1]; [15],34%
same,Population Hoechst High Intensity Objects (%),[1]; [15],47%
same,Population Membrane Permeable-Phenotype (%),[1]; [15],9%
same,Population Mitochondria Different-Phenotype (%),[1]; [15],68%
same,Population Mitotic Cells (%),[1]; [15],18%
same,Population Normal (%),[1]; [15],52%
same,Population Pyknosed Nuclei (%),[1]; [15],51%
same,Population Tubulin-Different-Phenotype (%),[1]; [15],63%
same,Total Cell Count,[1]; [15],122
same,Growth Rate,[2]; [16],0
same,Growth Rate,[2]; [17],0
same,Growth Rate,[2]; [18],0
same,Growth Rate,[2]; [19],0
same,Growth Rate,"[3]; 0 h, replicate number 1, timepoint 0 hours",0
same,Growth Rate,[3]; [16],0
same,Growth Rate,[3]; [17],0
same,Growth Rate,"[3]; 12 h, replicate number 2, timepoint 12 hours",1
same,Growth Rate,[3]; [18],0
same,Growth Rate,"[3]; 18 h, replicate number 2, timepoint 18 hours",1
same,Growth Rate,[3]; [19],0
